Where a SMILES comes first, the peptide text is derived from it. [ ]: non-standard residue; d: D form. d2Nal = N[C@H](Cc1ccc2ccccc2c1)C(=O)O; d(hPhe) = N[C@H](CCc1ccccc1)C(=O)O; Aib = CC(C)(N)C(=O)O
organism: Rattus norvegicus; test: Effective concentration for ability to release growth hormone from rat pituitary cells; assay type: functional, cell-based; settings: Pituitary gland cell
Summary of the method: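 Rat anterior pituitaries were digested with 0.2% collagenase, 0.2% hyaluronidase and 200 U/mL DNase I. Cells were plated at 1.0 × 10⁵ cells/mL in DMEM with 7.5% horse serum and 5.0% fetal calf serum and cultured 3 days. After washes in medium with 20 mM HEPES pH 7.4, cells were exposed to compound for 15 min at 37 °C. Released GH was measured by RIA. EC50 was referenced to the maximal GH level from 10^-8 M KP-102.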

SMILES | EC50
NCCNC(=O)[C@@H](Cc1ccc2ccccc2c1)NC(=O)CN1C(=O)CCS(=O)(=O)c2ccccc21 | 0.1 µM
NCC(O)CNC(=O)[C@@H](Cc1ccc2ccccc2c1)NC(=O)CCCN1C(=O)CCSc2ccccc21 (some centres undefined) | 0.001 µM
NCCNC(=O)[C@@H](Cc1ccc2ccccc2c1)NC(=O)CCN1C(=O)CCS(=O)(=O)c2ccccc21 | 0.01 µM
O=C(N[C@H](Cc1ccc2ccccc2c1)C(=O)N[C@@H](CO)Cc1ccc2ccccc2c1)C1CCNCC1 | 0.0018 µM
NCCNC(=O)[C@H](Cc1ccccc1)NC(=O)CN1C(=O)CCSc2ccccc21 | 1 µM
NC(=O)CN(CCc1ccccc1)C(=O)[C@@H](Cc1ccc2ccccc2c1)NC(=O)[C@@H](Cc1ccc2ccccc2c1)NC(=O)C1CCNCC1 | 0.0001 µM
NCCNC(=O)[C@@H](Cc1ccccc1)NC(=O)CN1C(=O)CCS(=O)(=O)c2ccccc21 | 1 µM
C[C@H](NC(=O)[C@@H](Cc1c[nH]c2ccccc12)NC(=O)[C@@H](N)Cc1c[nH]cn1)C(=O)N[C@@H](Cc1c[nH]c2ccccc12)C(=O)N[C@H](Cc1ccccc1)C(=O)N[C@H](CCCCN)C(N)=O | 0.1 µM
C[C@H](NC(=O)[C@@H](Cc1ccc2ccccc2c1)NC(=O)[C@@H](C)N)C(=O)N[C@@H](Cc1c[nH]c2ccccc12)C(=O)N[C@H](Cc1ccccc1)C(=O)O | 0.01 µM
CC(C)[C@H](NC(=O)[C@@H](Cc1c[nH]c2ccccc12)NC(=O)[C@@H](N)Cc1c[nH]cn1)C(=O)N[C@@H](Cc1c[nH]c2ccccc12)C(=O)N[C@H](Cc1ccccc1)C(=O)N[C@@H](CCCCN)C(N)=O (H-H[dW]VW[dF]K-NH2) | > 1 µM
CCOC(=O)[C@@H](CCc1ccccc1)NC(=O)[C@@H](Cc1c[nH]c2ccccc12)NC(=O)C(C)(C)N (H-[Aib]-[dW]-[d(hPhe)]-OEt) | 0.003 µM
C[C@H](NC(=O)[C@@H](Cc1ccc2ccccc2c1)NC(=O)[C@@H](C)N)C(=O)N[C@@H](Cc1c[nH]c2ccccc12)C(=O)N[C@H](Cc1ccccc1)C(=O)N[C@@H](CCCCN)C(=O)O (H-[dA][d2Nal]AW[dF]K-OH) | 0.001 µM
C[C@H](NC(=O)[C@@H](Cc1ccccc1)NC(=O)[C@@H](C)N)C(=O)N[C@@H](Cc1ccccc1)C(=O)N[C@H](Cc1ccccc1)C(=O)N[C@@H](CCCCN)C(N)=O (H-[dA][dF]AF[dF]K-NH2) | 0.01 µM
C[C@H](NC(=O)[C@@H](Cc1ccc2ccccc2c1)NC(=O)[C@@H](C)N)C(=O)N[C@@H](Cc1c[nH]c2ccccc12)C(=O)N[C@H](Cc1ccccc1)C(=O)N[C@@H](CCCCN)C(N)=O [PRALMORELIN] (H-[dA][d2Nal]AW[dF]K-NH2) | 0.0002 µM

Source: ChEMBL document CHEMBL1134283, “Rational design, discovery, and synthesis of a novel series of potent growth hormone secretagogues” (J Med Chem, 2001)
